This sample holds only a part of the variants without activity.

First the molecules themselves.
B1: tRNA (parent)
chain: GUUCCGUUGGCGUAAUGGUAACGCGUCUCCCUCCUAAGGAGAAGACUGCGGGUUCGAGUCCCGUACGGAACG

The series covers variants of B1. The series is described as follows: yeast fitness relative to wild type (ratio to wild type); higher = fitter; tRNA-Arg(CCU), competitive growth, 37 C, YPD. In short, it runs like this:
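Variants of the tRNA-Arg(CCU) gene, chemically synthesised with a 3% per-site mutation rate at 69 sites, were placed at the native genomic locus in Saccharomyces cerevisiae. The pooled strains were competed in YPD at 37°C for 24 hours in six parallel replicates. Gene amplicons from the start population and from each end population were read by 100-nucleotide paired-end sequencing. Darwinian fitness relative to wild type came from changes in genotype frequencies; genotypes needed ≥ 100 starting reads, and estimates < 0.5 were set to 0.5.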
On to GUUCCGUUGGCGUAAUGGUAACGCGUCUCCCCCCUAAGGAGAAGACUGCGGGUUCGUGUCCCGUACGGACCG [U32C A57U A70C], for which the yeast fitness is not above 0.5. In the case of GUUCCGUUGGCGUAAUGGUAACGCGUCUCCCCCCUAGGGAGAAGACUGCGGGUUCGAGUCCCGUACGGAACG [U32C A37G] it was 0.819. In the case of GUUCCGUUGGCGUAAUGGUAACGCGUCUCCCACCUAAGGAGAAGACUGCGGAUUCGAGUCCCGUACGGAACG [U32A G52A], the yeast fitness was not above 0.5. Next, GUUCCGUUGGCGUAAUGGUAACGCGUCUCCCACCUAAGGAGAAGACCGCGGGUUCGAGUCCCGUACGGAACG [U32A U47C]: 0.826. As for GUUCCGUUGGCGUAAUGGUAACGCGUCUCCCCGCUAGGGAGAAGACUGCGGAUUUGAGUCCCGUUCGGAACG [U32C C33G A37G G52A C55U A65U], the yeast fitness amounted to 0.555. For GUUCCGUUGGCGUAAUGGUAACGCGUCUCCCCUCUAAGGAGUAGACUGCGGGUUCGAGUCCCGUACGGAACG [U32C C33U A42U], the yeast fitness was 0.66. Next, GUUCCGUUGGCGUAAUGGUAACGCGUCUCCCACCUAACGAGAAGACUGCGGGUUCGAGUCCCGUACGGAACG [U32A G38C]: 0.652; GUUCCGUUGGCGUAAUGGUAACGCGUCUCCCACCGUAAGAGAAGACCGCGGGUUCGAGUCCCGUACGGAACG [U32A U35G A36U G38A U47C]: not above 0.5. In the case of GUUCCGUUGGCGUAAUGGUAACGCGUCUCCCACCAAAGGAGUAGACUGCGGGUUCGAGUCCCGUACGGAACG [U32A U35A A42U] it was not above 0.5; in that of GUUCCGUUGGCGUAAUGGUAACGCGUCUCCCCCCUAAGGAGUAGACUGCGGGUUCGAGUCCGGUACGGAACG [U32C A42U C62G], 0.578; in that of GUUCCGUUGGCGUAAUGGUAACGCGUCUCCCCCCUAAGGGGAAGACUCCGGGUUCGAGUCCCGUACGGUUCG [U32C A40G G48C A69U A70U], not above 0.5. In the case of GUUCCGUUGGCGUAAUGGUAACGCGUCUCCCACCUAAGGACAAGACUGGGGGUUUGAGUCCCGUACGGAACG [U32A G41C C49G C55U] it was not above 0.5.

On to GUUCCGUUGGCGUAAUGGUAACGCGUCUCCCCCCUAAGGGGAAGACUGCGGGUUCGAGUCCCGUACGGAACG [U32C A40G], for which the yeast fitness stood at 0.66.

With GUUCCGUUGGCGUAAUGGUAACGCGUCUCCCACCUAAGGAGAAGACUGCAGGUUCGAGUCCCGUACGGUACG [U32A G50A A69U], the yeast fitness is 0.527. Next, GUUCCGUUGGCGUAAUGGUAACGCGUCUCCCACCUAAGGAGAAGACUGCGGGUUCCAGUCCCGUACGGUACG [U32A G56C A69U]: 0.53; GUUCCGUUGGCGUAAUGGUAACGCGUCUCCCCCCUAUGGAGAAGACUACGGGUUCGAGUCCCGUACGGAACG [U32C A37U G48A]: 0.537; GUUCCGUUGGCGUAAUGGUAACGCGUCUCCCCCCUACGGAGAAGACUGGGGGUUCGGGUCCCGUACGGAACG [U32C A37C C49G A57G]: not above 0.5.

GUUCCGUUGGCGUAAUGGUAACGCGUCUCCCCCCUAAGGUGAAGACUGCGGGUUCGAGCCCCGUACGGAACG [U32C A40U U59C]: the yeast fitness amounted to 0.718. Next, GUUCCGUUGGCGUAAUGGUAACGCGUCUCCCCCCUAAGGGGAAGACUGCGGGUUCGAGUCCCGUACGGACCG [U32C A40G A70C]: 0.634. Next, GUUCCGUUGGCGUAAUGGUAACGCGUCUCCCACCUAAGGAGAAGACUGCGGGUUCGAGUCCCGAUCGGAACG [U32A U64A A65U]: 0.961. Take GUUCCGUUGGCGUAAUGGUAACGCGUCUCCCCCCUAAGGUGAAGACUGCGGGUUCGAGUUCCGUACCGAGCG [U32C A40U C60U G67C A70G]: the yeast fitness was not above 0.5.

With GUUCCGUUGGCGUAAUGGUAACGCGUCUCCCCCCUAAGGAGAUGACUGCGGGUUCGAGUCCCGUACGGAUCG [U32C A43U A70U], the yeast fitness turned out to be 0.735. As for GUUCCGUUGGCGUAAUGGUAACGCGUCUCCCACCUAAGGAGAAGACUGCGGGAUCGAGUCCCGUACGGAACG [U32A U53A], the yeast fitness was not above 0.5. In the case of GUUCCGUUGGCGUAAUGGUAACGCGUCUCCCACCAAAGGAGAAGACUGCGGGUUCGAGUCCCGUACGGAACG [U32A U35A] it was 0.619. Next, GUUCCGUUGGCGUAAUGGUAACGCGUCUCCCCCCUAAGGUGAAGAAUGCGGGUUCGAGUCCCGUUCGGAACG [U32C A40U C46A A65U]: 0.589; GUUCCGUUGGCGUAAUGGUAACGCGUCUCCCACCUAAGAAGAAGACUGGGGGUUCGAGUCCCGUACGGAACG [U32A G39A C49G]: not above 0.5; GUUCCGUUGGCGUAAUGGUAACGCGUCUCCCCCCUUAAGAGAAGACUGCAGGUUCGAGUCCCGUACAGAACG [U32C A36U G38A G50A G67A]: not above 0.5. With GUUCCGUUGGCGUAAUGGUAACGCGUCUCCCCCCUAAGGCGAAGACUGCGAGUUCGAGUCUCGUACGGCACG [U32C A40C G51A C61U A69C], the yeast fitness was not above 0.5. For the variant GUUCCGUUGGCGUAAUGGUAACGCGUCUCCCACCUAAGGAGAAGACUGCGGGUUCGACUCCCCUACGGAACG [U32A G58C G63C], the yeast fitness is not above 0.5.

As to GUUCCGUUGGCGUAAUGGUAACGCGUCUCCCACCUAAGGAGAAGACUGCGGGUUCCAGUCCCGUACGGAACG [U32A G56C], the yeast fitness was found to be 0.594. In the case of GUUCCGUUGGCGUAAUGGUAACGCGUCUCCCCCCUAAGGAGAAGACUGCGGGUUCGUGUCCCGUACGGAACG [U32C A57U], the yeast fitness worked out at 0.813. Turning to GUUCCGUUGGCGUAAUGGUAACGCGUCUCCCCCCUAAGGAGAAGACUGCGGGUUCGCGUCCCGUACGGAACG [U32C A57C], the yeast fitness is 0.659. With GUUCCGUUGGCGUAAUGGUAACGCGUCUCCCCCCUAUGGAGAAGACUACGGGUUCGAGUCCCCUACGGAACG [U32C A37U G48A G63C], the yeast fitness is not above 0.5.

Consider GUUCCGUUGGCGUAAUGGUAACGCGUCUCCCACCUAAGGAGAAGACUGCGGGUUCGAAUCCCGUACGGACCG [U32A G58A A70C], for which the yeast fitness was determined as 0.513.

With GUUCCGUUGGCGUAAUGGUAACGCGUCUCCCCCCUAAGGAGAUGACUGCGGGUUCGAGUCCCGUACGGAACG [U32C A43U], the yeast fitness stood at 0.921. In the case of GUUCCGUUGGCGUAAUGGUAACGCGUCUCCCCCCUAAGGAGAGGACUGCGGGUUCGAGUCCCGUACGGAACG [U32C A43G] it was 0.998; in that of GUUCCGUUGGCGUAAUGGUAACGCGUCUCCCACCUAAGAAGAAGACUGCGGGUUCGAGUCCCGUACGGAACG [U32A G39A], 0.792; in that of GUUCCGUUGGCGUAAUGGUAACGCGUCUCCCACCUAAGGAGAAGACUGCGGGUUCGAGGCCCGUACGGAACG [U32A U59G], 0.831.

Source of the values: the RNAGym collection of RNA variant scans (doi:10.1126/science.aae0568).
